Compounds with a hit are over-represented: about 4.9% of the library has one in this group of screens.
STAT1 act = STAT1 signaling activators, primary screen, cell-based, HTS, luciferase reporter; AID 932, 2007; NIH 3T3 STAT1-luciferase reporter, IFN-gamma, luminescence; 100% = IFN-gamma alone, no compound; actives 2.6% (n = 200,000); activation (% of control), % at 5.5 µM;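 active = activation above the screen-wide mean activation plus 3 SD, cut at about 130% in these data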
STAT3 blocker = IL-6 driven STAT3 reporter inhibitors, primary screen, U3A cells, luciferase, luminescence, MLSCN library; IL-6 STAT3-luciferase reporter; host cell line lacks STAT1; inhibition, % at 5.5 µM; actives 0.89% (n = 190,000);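 active = inhibition above the mean inhibition across all screened compounds plus 3 SD, cut at about 44% in these data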
NF-kB neuron act = activators of NF-kB expression in neurons, primary screen, cell-based, HTS. human neuronal cells, NF-kB reporter expression; hits give high values. fold change at 12.5 µM. actives 1.6% (n = 190,000). AID 1239, 2008; in the data active = fold change above about 3.3
STAT3 act = IL-6 driven STAT3 reporter potentiators, primary screen, U3A cells, luciferase, luminescence, MLSCN library; IL-6 STAT3-luciferase reporter; 100% = signal with IL-6 EC80 alone; activation (% of control), % at 5.6 µM; actives 0.91% (n = 190,000); AID 871, 2007;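 active = activation above the screen-wide mean of compound activation plus 3 SD, cut at about 130% in these data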
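Test system: human U3A cells carrying STAT3-luciferase construct; control set: IL-6-only wells as 100% reference; timing: compound pre-incubation 1 h before IL-6, then 6 h stimulation at 37 °C; also added: IL-6 stimulus at 33 ng/mL final; evaluation: % activation versus median of IL-6-stimulated wells; detection: reporter luminescence signal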
STAT1 blocker = STAT1 signaling inhibitors, primary screen, cell-based, HTS, luciferase reporter | inhibition, % at 5.5 µM | actives 0.35% (n = 200,000) | NIH 3T3 STAT1-luciferase reporter, IFN-gamma, luminescence | AID 920, 2007;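 active = inhibition above a set limit, the mean inhibition across all tested compounds plus 3 SD, cut at about 34% in these data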
APP 5'UTR act = activators of APP 5'UTR luciferase reporter, primary screen, SH-SY5Y cells | activation, % at 2 µM | actives 1% (n = 190,000) | SH-SY5Y APP 5'UTR luciferase reporter, luminescence; zero percent = DMSO vehicle wells;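 active = activation above a set limit, based on mean plus 3 SD of controls, cut at about 140% in these data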
Of the large screens only hits and unclear results are named; the others gave an inactive call.

COc1cccc(-c2nnn(CC(C)=O)n2)c1	STAT1 act 134
Cn1c(Cl)c(C(=O)Nc2ccc(Cl)cc2)c2ccccc21	STAT3 act 155
Cc1ccc(-c2nnc(SCC(C)C)n2C)cc1	STAT1 act 138
Cc1cccc(/C(N)=N/OC(=O)c2ccc3c(c2)OCO3)c1	STAT1 act 145, NF-kB neuron act 4.3, APP 5'UTR act 192
O=C(Cn1cnc2ccccc21)N/N=C/c1cccc([N+](=O)[O-])c1	none
CC(=O)Nc1ccc(NC(=O)Cn2cnc3c(cnn3C(C)(C)C)c2=O)cc1	none
O=C(N/N=C/c1cccs1)c1ccc2c(c1)OCO2	STAT1 act 129
CCCc1nc(SCC(=O)c2ccc(F)cc2)c2ccccc2n1	none
O=C(O/N=C(\c1ccccc1)c1ccccn1)c1ccc(Cl)c(Cl)c1	none
Cc1ccc2cc(C=O)c(N(C)C)nc2c1	STAT3 act 134.3
COc1ccc(N2CCN(c3cnc4ccccc4n3)CC2)cc1	STAT1 act 132.9
C(=C\c1ccco1)/c1nc2ccccc2[nH]1	NF-kB neuron act 5, APP 5'UTR act 136
CN1CCN(c2ccc(NC(=O)c3ccccc3Br)cc2)CC1	none
O=C1/C(=C/c2ccccn2)COc2ccccc21	none
Cn1cccc1C(=O)C(=O)Nc1ccccc1	NF-kB neuron act 5.9, APP 5'UTR act 145
COc1cccc(NC(=O)Nc2cccc(C(=O)O)c2)c1	STAT3 blocker 91.6, STAT1 blocker 87.7
Cc1ccc2sc(-c3ccc(NC(=O)CCN4C(=O)c5ccccc5C4=O)cc3)nc2c1	STAT1 act 149.9, APP 5'UTR act 161.8
CCOC(=O)c1cnc(SCC(C)C)nc1N	STAT1 act 136.7, NF-kB neuron act 4.67, APP 5'UTR act 145.8
CC(=O)c1cnc2cc(-c3ccc(Cl)cc3)nn2c1C	STAT1 act 138, NF-kB neuron act 3.6
Cc1ccnc2ccc(-c3nc4ccccc4o3)cc12	STAT1 act 136, STAT3 act 153
O=C(O)CCC(=O)Nc1ccc(N=Nc2ccccc2)cc1	none
Fc1ccc(C(CNC(=S)NC2CCCCC2)N2CCOCC2)cc1 (stereo not given)	none
Cc1ccc(OCCSc2nc(NC(C)C)nc(NC(C)C)n2)cc1	none
Cc1ccc([N+](=O)[O-])cc1N/C=C/C(=O)c1ccco1	STAT3 act 134.0
COc1ccc(-n2cnc3cc(NCc4cccs4)ccc32)cc1	STAT1 act 131
COc1ccc(/C=C/C2=NN(C)C(=O)CC2)cc1	NF-kB neuron act 3.4, APP 5'UTR act 149
CCC(=NCc1ccco1)c1c(C(F)(F)F)[nH]n(-c2nc3ccccc3s2)c1=O	none
CCCCOc1ccc(-c2ncc(Cl)cn2)cc1	NF-kB neuron act 3.7
CCOC(=O)Cn1c(-c2ccccc2)nc2ccccc2c1=O	STAT1 act 129
COc1cnn(-c2ccc(C)cc2)c(=O)c1Br	none
O=C1C2C3C=CC(C3)C2C(=O)N1c1ccc(-c2nc3ccccc3o2)cc1 (stereo not given)	STAT1 act 143
CCCC(=O)Nc1cc(S(=O)(=O)N(CC)CC)ccc1Cl	none
O=C(Nc1nnc(-c2ccccc2F)s1)C1CCCO1 (stereo not given)	STAT1 act 141
CCCc1nn(C)c(C(=O)Nc2ccc(C)c(C)c2)c1Cl	STAT1 act 130
CCOC(=O)c1cnc(-c2ccccc2)nc1N	STAT1 act 145.6, NF-kB neuron act 4.95
O=[N+]([O-])c1cccc(-c2ccc(C(=S)N3CCOCC3)o2)c1	STAT1 act 143, NF-kB neuron act 4.8, APP 5'UTR act 162
CCc1ccc(NC(=O)Nc2cccc(OC)c2)cc1	STAT1 act 146.3, APP 5'UTR act 160.6
COC(=O)c1ccc(OC)cc1OCC(=O)N1CCN(c2ccc(F)cc2)CC1	none
CC1(C(=O)NCc2ccc(F)cc2)Oc2ccccc2NC1=O (stereo not given)	none
COc1ccc(S(=O)(=O)CCC(=O)NCCc2ccc(C)cc2)cc1	none
Clc1ccc(-c2nc3ccccn3c2CN2CCCCC2)cc1	STAT3 blocker 46
Cc1cccc(CSc2cccc3cccnc23)c1	STAT1 act 145.9
NS(=O)(=O)c1ccc(NC(=O)COC(=O)c2ccc3c(c2)OCCO3)cc1	none
O=C(Nc1cccnc1)c1cc(-c2ccc3c(c2)OCO3)on1	STAT1 act 133.9, NF-kB neuron act 5.49
Fc1ccc(NC(=S)Nc2nccs2)cc1	NF-kB neuron act 9.1
O=C(Nc1ccc2nc3n(c(=O)c2c1)CCCCC3)c1ccccn1	STAT1 act 145
Cc1ccccc1Nc1nnc(SCC(=O)NC2CCCc3ccccc32)s1 (stereo not given)	STAT1 act 144
COc1cc2c(cc1NC(=O)CN(C)Cc1ccc(OC)c(OC)c1)oc1ccccc12	none
Cc1ccc(NC(=O)COC(=O)[C@H](C)NC(N)=O)c(C)c1	none
Cc1ccc(C(=O)NCC(=O)OC(C)C(=O)Nc2ccc(N(C)C)cc2)cc1C (stereo not given)	none
O=C(/C=C/Nc1ccc(Oc2ccccc2)cc1)c1ccco1	STAT1 act 140, NF-kB neuron act 5.4, APP 5'UTR act 164
Clc1ccc(N/N=C/c2ccncc2)cc1Cl	none
O=C(Nc1ccccc1Cl)c1ccccc1Cc1ccccc1	none
O=C(NNC(=O)C1CCCCC1)c1ccc(Br)cc1	none
Cc1nc([N+](=O)[O-])c(Br)n1CC(=O)c1ccc(Cl)cc1	none
Cc1ccccc1NC(=O)c1ccc(CN2CCC(Cc3ccccc3)CC2)cc1	STAT3 blocker 49.5
Cc1cc(C(=O)N/N=C2\CC(=O)c3ccccc32)c(C)n1-c1ccccc1	STAT1 act 137
O=C(Nc1ccc2c(c1)OCCO2)C1CCC1	none
Cc1cc(OCC(=O)N(C)C2CCCCC2)ccc1Cl	APP 5'UTR act 142 (no result: NF-kB neuron act)
CCN(CC)c1ccc2c(c1)OC(N)=C(C#N)C2c1cccnc1 (stereo not given)	NF-kB neuron act 3.5
O=C(c1ccc(Cl)c(Cl)c1)c1cnc(Nc2ccccc2)s1	none
COC(=O)Cc1ccc(O)c(N)c1	none
C#CCOc1ccc(/C=N/NC(=O)c2cccnc2)cc1OCC	none
O=C(c1ccc(Cl)c(S(=O)(=O)NCc2ccco2)c1)N1CCN(c2ccc(F)cc2)CC1	none
[O-]/[N+](=C\c1ccncc1)c1ccc(Br)cc1	NF-kB neuron act 4.52
CN(C)S(=O)(=O)c1cc(NC(=O)CN2CCN(c3ccccc3O)CC2)ccc1Cl	none
